Active and inactive are the calls of the source. The rule behind the calls is not given here. Where a SMILES comes first, the peptide text is derived from it. Bridges are numbered along the chain shown (N, C = ends). [ ]: non-standard residue; d: D form. 2Nal = N[C@@H](Cc1ccc2ccccc2c1)C(=O)O; Cit = NC(=O)NCCC[C@H](N)C(=O)O
Columns and labels:
[1] = Half life in iv dosed mouse; type: ADME, organism-based; settings: in vivo
[2] = Antimetastatic activity against HGF/TGF-beta/CXCR4/MMP2 expressing human OMM 2.3 cells xenografted in nude mouse eye assessed as decrease in number of hepatic micrometastases at 10 mg/kg, ip administered 3 days after tumor implantation QD for 28 days by hematoxylin and eosin staining; type: functional; parameters: scale not given: the % may be the effect or the level left; settings: route intraperitoneal
Outline: (§1)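 Female nude mice, 10/group; 1×10^6 OMM2.3 cells into posterior chamber of right eye day 0. Daily i.p. dosing (10 mg/kg or 300 µg/kg in 0.1 mL 45% cyclodextrin) from day 3; vehicle controls; tumor eyes enucleated day 7. Day 28 livers formalin-fixed, H&E; micrometastases (<100 µm) counted in six central sections, averaged per section.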

[3] = system: Mus musculus; assay: Protection against bleomycin-induced lung injury in mouse assessed as decrease in alveolar structural distortion at 10 mg/kg, ip administered 1 day before bleomycin treatment and daily for 20 days by hematoxylin and eosin staining; type: functional, organism-based; parameters: dose 10 mg/kg
Outline: (§2)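 Mice, 10/group, anesthetized with isoflurane; 4 U/kg bleomycin in 100 µL PBS instilled intratracheally. Dosing i.p. (10 mg/kg, 300 µg/kg, or saline) from 1 day before bleomycin, daily for 20 days. Lungs harvested day 20, H&E-stained sections examined microscopically.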

[4] = biological target: T1, C-X-C chemokine receptor type 4 (Homo sapiens, UniProt P61073); assay: Antagonist activity at human CXCR4 expressed in human U87 cells expressing CD4 assessed as inhibition of CXCL12-induced cAMP production pretreated for 15 mins before forskolin challenge by TR-FRET analysis; type: functional, cell-based, U-87MG ATCC
T1 sequence (P61073 whole entry): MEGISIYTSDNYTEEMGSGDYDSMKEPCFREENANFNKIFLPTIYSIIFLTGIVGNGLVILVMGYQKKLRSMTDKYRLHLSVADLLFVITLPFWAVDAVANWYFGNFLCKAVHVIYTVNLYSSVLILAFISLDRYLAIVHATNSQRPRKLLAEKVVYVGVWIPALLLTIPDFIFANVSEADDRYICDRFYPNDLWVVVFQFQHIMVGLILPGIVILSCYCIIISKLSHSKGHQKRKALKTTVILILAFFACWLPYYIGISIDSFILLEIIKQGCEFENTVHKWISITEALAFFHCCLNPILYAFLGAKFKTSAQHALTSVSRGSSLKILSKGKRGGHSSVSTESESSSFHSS

[5] = biological target: T1, C-X-C chemokine receptor type 4; assay: Antagonist activity at CXCR4 in human MDA-MB-231 cells assessed as inhibition of CXCL12-mediated cell invasion at 10 nM by […] cell invasion assay; type: functional, cell-based
[6] = biological target: T1, C-X-C chemokine receptor type 4; assay: Antagonist activity at CXCR4 in human MDA-MB-231 cells assessed as inhibition of CXCL12-mediated cell invasion at 100 nM by […] cell invasion assay; type: functional, cell-based
[7] = biological target: C-C chemokine receptor type 5 (Homo sapiens) (UniProt P51681); assay: Antagonist activity at human CCR5 expressed in human U87 cells expressing CD4 assessed as inhibition of CCL5-induced cAMP production pretreated for 15 mins before forskolin challenge by TR-FRET analysis; type: functional, cell-based; settings: U-87MG ATCC
C-C chemokine receptor type 5 (Homo sapiens), sequence (P51681 whole entry, looked up): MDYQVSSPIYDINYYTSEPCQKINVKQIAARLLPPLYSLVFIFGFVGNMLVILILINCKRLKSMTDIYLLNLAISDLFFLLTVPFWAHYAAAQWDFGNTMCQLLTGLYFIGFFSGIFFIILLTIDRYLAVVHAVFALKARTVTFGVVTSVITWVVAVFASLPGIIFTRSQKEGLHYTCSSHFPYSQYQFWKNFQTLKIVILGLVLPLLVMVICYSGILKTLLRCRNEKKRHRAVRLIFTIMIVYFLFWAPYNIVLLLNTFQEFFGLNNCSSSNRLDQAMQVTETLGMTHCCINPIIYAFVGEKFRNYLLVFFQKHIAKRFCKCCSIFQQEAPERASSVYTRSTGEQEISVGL
Outline: (§3)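 U87CD4CCR3 or U87CD4CCR5 cells pretreated with compound 15 min at room temperature, then stimulated with 150 ng/mL CCL5 in presence of 5 µM forskolin; cAMP measured by TR-FRET LANCE kit.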

[8] = biological target: T2, C-C chemokine receptor type 3 (Homo sapiens) (UniProt P51677); assay: Antagonist activity at human CCR3 expressed in human U87 cells expressing CD4 assessed as inhibition of CCL5-induced cAMP production pretreated for 15 mins before forskolin challenge by TR-FRET analysis; type: functional, cell-based; settings: U-87MG ATCC; outline: as §3
T2 sequence (whole entry): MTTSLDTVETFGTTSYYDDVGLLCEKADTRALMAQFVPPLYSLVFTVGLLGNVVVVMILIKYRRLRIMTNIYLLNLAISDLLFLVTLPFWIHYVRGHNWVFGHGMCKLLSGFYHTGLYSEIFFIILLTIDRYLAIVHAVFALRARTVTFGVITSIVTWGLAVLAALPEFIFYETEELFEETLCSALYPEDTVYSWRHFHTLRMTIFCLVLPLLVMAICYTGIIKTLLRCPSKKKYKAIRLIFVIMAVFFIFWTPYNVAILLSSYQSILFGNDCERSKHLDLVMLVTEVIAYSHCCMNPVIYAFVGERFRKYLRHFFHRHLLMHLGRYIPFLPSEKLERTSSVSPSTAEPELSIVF

[9] = system: MDA-MB-231; assay: Antiangiogenic activity against human MDA-MB-231 cells xenografted in nude mouse assessed as hemoglobin level at 10 mg/kg, sc measured after 10 days by […] plug assay; type: functional; settings: route subcutaneous; for inhibition in vivo at 10 mg/kg: Mus musculus, MDA-MB-231, sc, 240 h
Outline: (§4)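 Nude mice, two s.c. flank plugs each (6 mice/group): 2×10^5 MDA-MB-231 cells in 0.5 mL growth factor-reduced Matrigel with compound mixed at 1 µM. From next day, daily s.c. dosing between plugs (10 mg/kg; peptide 300 µg/kg). Day 10 plugs excised, homogenized in water; supernatant with Drabkin's solution, 52 °C 10 min then RT 20 min, A540.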

[10] = biological target: T1, C-X-C chemokine receptor type 4; assay: Displacement of biotinylated-TN14003 from CXCL12 binding site of CXCR4 in human MDA-MB-231 cells assessed as concentration required to inhibit >50% using rhodamine staining; type: cell-based
Outline: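 MDA-MB-231 cells preincubated with compound at 1, 10, 100, 1000 nM, fixed in 4% formaldehyde, incubated with 50 nM biotinylated peptide antagonist then streptavidin-rhodamine; EC is lowest concentration blocking >50% of binding.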

[11] = system: Mus musculus; assay: Protection against bleomycin-induced lung injury in mouse assessed as decrease in lung fibrosis at 10 mg/kg, ip administered 1 day before bleomycin treatment and daily for 20 days by hematoxylin and eosin staining; type: functional; parameters: scale not given: the % may be the effect or the level left; settings: route intraperitoneal; outline: as §2
[12] = system: Mus musculus; assay: Antiinflammatory activity in C57BL/6L mouse assessed as inhibition of carrageenan-induced paw edema at 10 mg/kg, ip administered 30 mins before carrageenan challenge measured after 76 hrs; type: functional; settings: for inhibition in vivo at 10 mg/kg: route intraperitoneal
[13] = system: Mus musculus; assay: Protection against bleomycin-induced lung injury in mouse assessed as decrease in interstitial structural distortion at 10 mg/kg, ip administered 1 day before bleomycin treatment and daily for 20 days by hematoxylin and eosin staining; type: functional, organism-based; parameters: dose 10 mg/kg; outline: as §2
[14] = system: Mus musculus; assay: Protection against bleomycin-induced lung injury in mouse assessed as decrease in interstitial structural distortion at 300 ug/kg, ip administered 1 day before bleomycin treatment and daily for 20 days by hematoxylin and eosin staining; type: functional, organism-based; outline: as §2
[15] = system: Mus musculus; assay: Antiinflammatory activity in C57BL/6L mouse assessed as inhibition of carrageenan-induced paw edema at 300 ug/kg, ip administered 30 mins before carrageenan challenge measured after 76 hrs; type: functional, organism-based
[16] = system: Mus musculus; assay: Protection against bleomycin-induced lung injury in mouse assessed as decrease in alveolar structural distortion at 300 ug/kg, ip administered 1 day before bleomycin treatment and daily for 20 days by hematoxylin and eosin staining; type: functional, organism-based; outline: as §2
[17] = Antimetastatic activity against HGF/TGF-beta/CXCR4/MMP2 expressing human OMM 2.3 cells xenografted in nude mouse eye assessed as decrease in number of hepatic micrometastases at 300 ug/kg, ip administered 3 days after tumor implantation QD for 28 days by hematoxylin and eosin staining; type: functional; parameters: scale not given: the % may be the effect or the level left; outline: as §1
[18] = system: MDA-MB-231; assay: Antiangiogenic activity against human MDA-MB-231 cells xenografted in nude mouse assessed as hemoglobin level at 300 ug/kg, sc measured after 10 days by […] plug assay; type: functional, organism-based; outline: as §4
[19] = system: Mus musculus; assay: Protection against bleomycin-induced lung injury in mouse assessed as decrease in lung fibrosis at 300 ug/kg, ip administered 1 day before bleomycin treatment and daily for 20 days by hematoxylin and eosin staining; type: functional; parameters: scale not given: the % may be the effect or the level left; outline: as §2

| inhibition [5] | inhibition [6] | EC [10] | SMILES | inhibition in vivo at 10 mg/kg [12] | also measured |
| --- | --- | --- | --- | --- | --- |
| 73% | 93% | 1 nM | Fc1cnc(NCc2ccc(CNc3nccc(C(F)(F)F)n3)cc2)nc1 | 20% | inhibition in vivo at 10 mg/kg [9]: > 30% |
| 45% | 68% | 100 nM | Fc1ccc(NCc2ccc(CNc3ccc(F)cn3)cc2)nc1 | – | – |
| 55% | 85% | 100 nM | Fc1cccc(NCc2ccc(CNc3cccc(F)n3)cc2)n1 | – | – |
| 24% | 65% | 10 nM | COc1nccc(NCc2ccc(CNc3ccnc(OC)n3)cc2)n1 | – | inhibition in vivo at 10 mg/kg [9]: > 30% |
| 75% | 75% | 1 nM | Fc1cnc(NCc2ccc(CNc3ncc(F)cn3)cc2)nc1 | – | – |
| 41% | 62% | – | Fc1ccccc1NCc1ccc(CNc2ncccn2)cc1 | – | – |
| 65% | 81% | 1 nM | Fc1nccc(NCc2ccc(CNc3ccnc(F)n3)cc2)n1 | – | – |
| 82% | 100% | 10 nM | Clc1ccc(NCc2ccc(CNc3ncccn3)cc2)nc1 | 20% | – |
| 100% | 100% | 1 nM | Clc1cccc(NCc2ccc(CNc3ncccn3)cc2)n1 | > 50% | inhibition in vivo at 10 mg/kg [9]: > 30% |
| 53% | 80% | – | Fc1cccc(NCc2ccc(CNc3ncccn3)cc2)n1 | > 50% | inhibition in vivo at 10 mg/kg [9]: > 30% |

Further lines, the molecule ahead of its results:

| SMILES | inhibition [5] | inhibition [6] | EC [10] | inhibition in vivo at 10 mg/kg [12] | also measured |
| --- | --- | --- | --- | --- | --- |
| Fc1cnc(Cl)nc1NCc1ccc(CNc2ccnc(NCCN3CCOCC3)n2)cc1 | 84% | 100% | 1 nM | > 50% | half-life [1]: 15 min; Activity [2]: 50%; Activity [3]: Active; IC50 [4]: 0.8 nM; inhibition [7]: inactive; inhibition [8]: inactive; Activity [9]: 70%; Activity [11]: 55%; Activity [13]: Active |
| c1ccc(NCc2ccc(CNc3ncccn3)cc2)nc1 | 58% | 64% | 100 nM | – | – |
| c1ccc(NCc2ccc(CNc3ccccn3)cc2)nc1 | – | – | – | – | IC50 [4]: 1.8 nM; inhibition [7]: inactive; inhibition [8]: inactive; inhibition [12]: Active |
| N=C(N)NCCC[C@H](NC(=O)[C@@H]1CSSC[C@H](NC(=O)[C@H](Cc2ccc3ccccc3c2)NC(=O)[C@H](CCCNC(=N)N)NC(=O)[C@@H](N)CCCNC(=N)N)C(=O)N[C@@H](Cc2ccc(O)cc2)C(=O)N[C@@H](CCCNC(N)=O)C(=O)N[C@@H](CCCCN)C(=O)N[C@H](CCCCN)C(=O)N2CCC[C@H]2C(=O)N[C@@H](Cc2ccc(O)cc2)C(=O)N[C@@H](CCCNC(=N)N)C(=O)N[C@@H](CCCNC(N)=O)C(=O)N1)C(N)=O (H-RR[2Nal]CY[Cit]K[dK]PYR[Cit]CR-NH2; disulfide 4-13) | – | – | – | – | Activity [14]: Active; inhibition [15]: Active; Activity [16]: Active; Activity [17]: 50%; inhibition [18]: Active; Activity [19]: 85% |
| c1cnc(NCc2ccc(CNc3ccc(N4CCCC4)cc3)cc2)nc1 | 57% | 82% | 1 nM | – | – |
| c1cnc(NCc2ccc(CNc3cccc(N4CCCC4)c3)cc2)nc1 | 41% | 78% | 10 nM | – | – |
| c1ccc(NCc2ccc(CNc3ncccn3)cc2)cc1 | – | – | – | 20% | – |
| COc1ncc(F)c(NCc2ccc(CNc3nc(OC)ncc3F)cc2)n1 | 77% | 100% | 1 nM | 20% | – |
| Clc1nc(Cl)nc(NCc2ccc(CNc3nc(Cl)nc(Cl)n3)cc2)n1 | 61% | 82% | 10 nM | – | – |
| c1ccc(NCc2ccc(CNc3ccccc3)cc2)cc1 | 54% | 64% | – | – | – |
| c1cnc(NCc2ccc(CNc3ccccc3N3CCCC3)cc2)nc1 | 61% | 73% | 100 nM | – | – |
| CCOCCN1CCN(C(=O)c2cnc(NCc3ccc(CNc4ncc(F)cn4)cc3)nc2C(F)(F)F)CC1 | 34% | 95% | 1 nM | 20% | IC50 [4]: 5.4 nM; inhibition [7]: inactive; inhibition [8]: inactive; inhibition in vivo at 10 mg/kg [9]: > 30% |
| Fc1ccccc1NCc1ccc(CNc2ccccc2F)cc1 | 32% | 58% | 100 nM | – | – |

Source: ChEMBL document CHEMBL1799970, “Dipyrimidine amines: a novel class of chemokine receptor type 4 antagonists with high specificity” (J Med Chem, 2010)
